Test results taken from paper PMC4010290 (Journal of Agricultural and Food Chemistry, 2014).

Assays:
[1] = target: T1, Bovine serum albumin (BSA) (Bos taurus, UniProt P02769); assay: BSA fluorescence quenching; assay type: binding; settings: for KSV (Stern–Volmer constant, BSA fluorescence quenching): 3 μM BSA, 22 °C
[2] = target: Bovine serum albumin (BSA), Trp134 and Trp213 (Bos taurus, UniProt P02769); assay: Time domain fluorescence lifetime of the two Trp residues of BSA; assay type: binding; settings: for τ fluorescence lifetime Trp134 / τ fluorescence lifetime Trp213: 25 μM phenolic
How it was run: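 BSA (3 μM final) mixed with test compound (25 μM) in 0.2 M sodium phosphate with 0.1 M NaCl at pH 3.0, 5.0 or 7.4. Samples vortexed, nitrogen-sparged 20 min, then held 1 h at 22 °C. Time-correlated single-photon counting used 250 nm LED excitation, collecting to 10000 peak counts. Biexponential decay fit gave lifetimes and amplitudes for Trp134 and Trp213.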

[3] = target: T1, Bovine serum albumin (BSA); assay: Induced circular dichroism spectra of BSA; assay type: binding; settings: 200 μM ligand; 30 μM BSA; pH 7.4
How it was run: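 BSA at 30 μM in 0.2 M sodium phosphate, pH 7.4, with test compound at 0–200 μM, dissolved from water stocks. CD recorded 355–245 nm in a 1 mm cell under dry nitrogen at 298–301 K. Settings were 12 accumulated scans, 0.5 nm pitch, 1.0 nm bandwidth and 100 nm/min. Buffer spectrum subtracted, and induced CD calculated from sample spectra by the paper's equation.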

BSA Sudlow site I = settings: cited from earlier work
BSA = BSA (Bos taurus, UniProt P02769); assay type: binding, bovine; settings: pH 7.4; TB up to a 50-fold excess
BSA Sudlow site II = settings: cited from earlier work

Chain of Bovine serum albumin (BSA), Trp134 and Trp213 (P02769 25-607): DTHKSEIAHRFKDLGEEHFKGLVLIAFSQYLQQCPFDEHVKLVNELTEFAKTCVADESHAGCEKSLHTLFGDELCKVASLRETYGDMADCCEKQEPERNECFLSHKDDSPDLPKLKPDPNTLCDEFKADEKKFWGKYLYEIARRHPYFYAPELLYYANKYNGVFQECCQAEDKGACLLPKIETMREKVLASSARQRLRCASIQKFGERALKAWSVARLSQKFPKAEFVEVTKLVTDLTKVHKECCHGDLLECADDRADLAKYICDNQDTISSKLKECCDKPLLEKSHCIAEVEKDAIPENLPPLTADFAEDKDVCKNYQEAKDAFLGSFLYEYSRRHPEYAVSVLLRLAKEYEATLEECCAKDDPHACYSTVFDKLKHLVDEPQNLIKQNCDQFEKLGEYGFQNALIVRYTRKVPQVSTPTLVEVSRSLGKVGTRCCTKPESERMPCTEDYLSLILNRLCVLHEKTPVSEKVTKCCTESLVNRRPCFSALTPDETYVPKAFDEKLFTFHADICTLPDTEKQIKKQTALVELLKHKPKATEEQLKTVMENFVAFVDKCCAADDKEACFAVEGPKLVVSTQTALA
T1 sequence (P02769 25-607): as above
Chain of BSA (P02769 25-607): as above

| SMILES | Apparent affinity for BSA [1] | KSV (Stern–Volmer constant, BSA fluorescence quenching) ([1]; pH 3.0) | KSV (Stern–Volmer constant, BSA fluorescence quenching) ([1]; pH 5.0) | KSV (Stern–Volmer constant, BSA fluorescence quenching) ([1]; pH 7.4) | Change of lifetime of either Trp ([2]; any pH, 25 μM) | τ fluorescence lifetime Trp134 ([2]; pH 3.0) [ns] | τ fluorescence lifetime Trp213 ([2]; pH 3.0) [ns] | τ fluorescence lifetime Trp134 ([2]; pH 5.0) [ns] | τ fluorescence lifetime Trp213 ([2]; pH 5.0) [ns] | τ fluorescence lifetime Trp134 ([2]; pH 7.4) [ns] | τ fluorescence lifetime Trp213 ([2]; pH 7.4) [ns] | Fluctuation of the amplitudes of the induced CD spectra [3] [mdeg] | Reduction of fluorescence lifetime of Trp213 ([2]; pH 7.4 only, 25 μM) [%] | Association constant, Sudlow site I (BSA Sudlow site I) | Inhibition of EGCg binding to BSA (BSA) | Association constant, Sudlow site II (BSA Sudlow site II) |
| --- | --- | --- | --- | --- | --- | --- | --- | --- | --- | --- | --- | --- | --- | --- | --- | --- |
| Oc1cc(O)c2c(c1)O[C@H](c1cc(O)c(O)c(O)c1)[C@H](O)C2 [EGC, (−)-Epigallocatechin] | about 10^3 M^–1 | 0.30 × 10^4 M^–1 | 0.23 × 10^4 M^–1 | 0.64 × 10^4 M^–1 | did not change the lifetime | 5.41 | 2.15 | 6.58 | 3.04 | 6.54 | 2.93 | ~0.2 |  |  |  |  |
| COC(=O)c1cc(O)c(O)c(O)c1 [MG, methyl gallate] |  | 0.85 × 10^4 M^–1 | 0.81 × 10^4 M^–1 | 5.4 × 10^4 M^–1 |  | 5.38 | 2.11 | 6.49 | 2.85 | 6.29 | 2.06 | ~0.2 | 30 |  |  |  |
| CCCCC1C(=O)N(c2ccccc2)N(c2ccccc2)C1=O [PB, phenylbutazone] |  |  |  |  |  |  |  |  |  |  |  |  |  | 6.2 × 10^5 M^–1 |  |  |
| CCCCNC(=O)NS(=O)(=O)c1ccc(C)cc1 [TB, tolbutamide] |  |  |  |  |  |  |  |  |  |  |  |  |  | 8.7 × 10^4 M^–1 | did not inhibit | 0.81 × 10^4 M^–1 |
